Source: ChEMBL document CHEMBL1777756, “Discovery of Novel Benzo[a]phenoxazine SSJ-183 as a Drug Candidate for Malaria” (ACS Med Chem Lett, 2010)
Activity calls are given as the source filed them. The calls are words filed in the database; no cut-off is given here.

What was measured:
Mus musculus [1] = test: Phototoxicity against mouse at 300 mg/kg, po; format: organism-based; parameters: dose 300 mg/kg, route oral; conditions: in vivo
Summary of the method: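 Mice dosed orally at 300 mg/kg were assessed for phototoxicity.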

[2] = biological target: T1, Adenosine receptor A3 (Homo sapiens) (UniProt P0DMS8); test: Inhibition of human recombinant A3 receptor at 1 uM
T1 sequence (whole entry): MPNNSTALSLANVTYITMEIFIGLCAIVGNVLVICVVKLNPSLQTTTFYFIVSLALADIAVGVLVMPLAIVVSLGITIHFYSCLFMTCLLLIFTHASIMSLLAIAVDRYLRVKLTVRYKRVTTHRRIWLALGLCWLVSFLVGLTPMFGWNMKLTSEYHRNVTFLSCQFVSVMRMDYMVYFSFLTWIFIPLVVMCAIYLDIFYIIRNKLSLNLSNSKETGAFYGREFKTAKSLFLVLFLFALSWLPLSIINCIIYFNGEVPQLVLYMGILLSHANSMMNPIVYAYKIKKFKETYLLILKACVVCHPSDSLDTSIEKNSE
Summary of the method: (§1)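 Binding assays were run against a panel of 80 receptors at 1 μM compound. Percent inhibition was read for human recombinant receptors.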

[3] = Biodistribution in mouse urine at 100 mg/kg, po administered as single dose; format: ADME, organism-based; parameters: dose 100 mg/kg, route oral; conditions: in vivo
Summary of the method: (§2)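 Mice received a single oral dose of 100 mg/kg. Urine, eyes and organs were then checked by eye for the purple/blue colour of the compound formulation.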

[4] = Toxicity in rat at 1000 mg/kg by micronucleus test; format: organism-based; parameters: dose 1000 mg/kg; conditions: in vivo
Summary of the method: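 In vivo micronucleus test in rats dosed at 1000 mg/kg × 2.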

[5] = Toxicity in S9 fraction at 2 uM by micronucleus test; format: subcellular; conditions: s9, 2 µM
Summary of the method: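 In vitro micronucleus test at 2.0 μM, run both without and with S9.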

[6] = biological target: D(3) dopamine receptor (Homo sapiens) (UniProt P35462); test: Inhibition of human recombinant D3 receptor at 1 uM; summary of the method: as §1
Blood = test: Cytotoxicity in G6PD-deficient human blood assessed as hemolysis; format: tissue-based
Plasmodium falciparum = test: Antimalarial activity against chloroquine and pyrimethamine resistant Plasmodium falciparum K1; format: functional, organism-based
Summary of the method: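 IC50 was determined in vitro against the chloroquine- and pyrimethamine-resistant P. falciparum K1 strain. Values are the mean of two independent assays.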

L6 = test: Cytotoxicity against rat L6 cells; format: cell-based
Summary of the method: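 Cytotoxicity was tested against L-6 rat myoblasts, with IC50 determined. Values are the mean of two independent assays.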

[7] = Selectivity index, ratio of IC50 for rat L6 cells to IC50 for Plasmodium falciparum K1; format: toxicity, cell-based; conditions: read-out: Ratio IC50
Summary of the method: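 Selectivity index is IC50 against L-6 cells divided by IC50 against chloroquine/pyrimethamine-resistant P. falciparum K1. Each IC50 is the mean of two independent assays.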

Plasmodium berghei [8] = test: Antimalarial activity against Plasmodium berghei NK-65 infected in ICR mouse assessed as inhibition of parasitemia at 100 mg/kg, po administered as single dose on day 1 measured on day 4; format: functional
Summary of the method: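 Compound was formulated at 100 mg/kg in 5% glucose/10% ethanol or in 7% Tween 80/3% ethanol. The suspension was given as a single oral dose on day 1 to female ICR mice infected with P. berghei NK-65. Parasitemia was determined on day 4 after infection. Treated-group mean is expressed as percent difference from the control-group mean.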

Plasmodium berghei [9] = test: Antimalarial activity against Plasmodium berghei NK-65 infected in ICR mouse assessed as survival days at 100 mg/kg, po administered as single dose (reference value: 6 days); format: functional
Summary of the method: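 Female ICR mice infected with P. berghei NK-65 received a single oral dose of 100 mg/kg on day 1. The compound was given as a suspension in 5% glucose/10% ethanol or in 7% Tween 80/3% ethanol. Parasitemia was read on day 4 as percent reduction relative to untreated controls, and mean survival days were recorded.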

Plasmodium berghei [10] = test: Antimalarial activity against Plasmodium berghei ANKA infected in NMRI mouse assessed as survival days at 100 mg/kg, po administered as single dose; format: functional
Summary of the method: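 Female NMRI mice infected with P. berghei ANKA received a single oral dose of 100 mg/kg. Three independent experiments were run with 3 mice each. Mean survival days were averaged across the experiments.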

Plasmodium berghei [11] = test: Antimalarial activity against Plasmodium berghei ANKA infected in NMRI mouse at 100 mg/kg, po administered as single dose; format: functional
Summary of the method: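 Female NMRI mice infected with P. berghei ANKA strain were given a single oral dose of 100 mg/kg. Three independent experiments were run with n = 3 mice per experiment. Inhibition of parasitemia and mean survival days are averaged across the experiments.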

Plasmodium berghei [12] = test: Antimalarial activity against Plasmodium berghei ANKA expressing green fluorescent protein infected in NMRI mouse assessed as growth inhibition at 100 mg/kg, po qd administered for 3 consecutive days measured on day 4 post parasitic infection; format: functional; conditions: 96 h, read-out: GI
Summary of the method: (§3)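 Oral dosing once a day for three consecutive days to female NMRI mice infected with P. berghei GFP ANKA strain. n = 3 mice per dose, data from 2–3 independent experiments. Parasitemia inhibition read on day 4 postinfection. Mean survival days and the percentage of cured animals were recorded.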

Plasmodium berghei [13] = test: Antimalarial activity against Plasmodium berghei ANKA expressing green fluorescent protein infected in NMRI mouse assessed as growth inhibition at 30 mg/kg, po qd administered for 3 consecutive days measured on day 4 post parasitic infection; format: functional; conditions: 96 h, read-out: GI; summary of the method: as §3
Plasmodium berghei [14] = test: Antimalarial activity against Plasmodium berghei ANKA expressing green fluorescent protein infected in NMRI mouse assessed as growth inhibition at 10 mg/kg, po qd administered for 3 consecutive days measured on day 4 post parasitic infection; format: functional; conditions: 96 h, read-out: GI; summary of the method: as §3
Plasmodium berghei [15] = test: Antimalarial activity against Plasmodium berghei ANKA expressing green fluorescent protein infected in NMRI mouse assessed as survival days at 100 mg/kg, po qd administered for 3 consecutive days; format: functional
Summary of the method: (§4)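 Female NMRI mice infected with GFP-expressing P. berghei ANKA were dosed orally once daily for three consecutive days, 3 mice per dose level, in 2 to 3 independent experiments. Parasitemia was read on day 4 post-infection, and mean survival days were recorded along with the percentage of cured animals.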

Plasmodium berghei [16] = test: Antimalarial activity against Plasmodium berghei ANKA expressing green fluorescent protein infected in NMRI mouse assessed as survival days at 30 mg/kg, po qd administered for 3 consecutive days; format: functional; summary of the method: as §4
Plasmodium berghei [17] = test: Antimalarial activity against Plasmodium berghei ANKA expressing green fluorescent protein infected in NMRI mouse assessed as survival days at 10 mg/kg, po qd administered for 3 consecutive days; format: functional; summary of the method: as §4
Plasmodium berghei [18] = test: Antimalarial activity against Plasmodium berghei ANKA expressing green fluorescent protein infected in NMRI mouse assessed as cure rate at 100 mg/kg, po qd administered for 3 consecutive days; format: functional; summary of the method: as §3
Plasmodium berghei [19] = test: Antimalarial activity against Plasmodium berghei ANKA expressing green fluorescent protein infected in NMRI mouse assessed as cure rate at 30 mg/kg, po qd administered for 3 consecutive days; format: functional; summary of the method: as §3
Mus musculus [20] = test: Toxicity in NMRI mouse infected with Plasmodium berghei ANKA expressing green fluorescent protein assessed as lethality at 2000 mg/kg, po qd administered for 3 consecutive days; format: organism-based; parameters: dose 2000 mg/kg, route oral; conditions: in vivo
[21] = Toxicity in S9 fraction at 1000 uM by chromosomal aberration test; format: subcellular; conditions: s9, 1000 µM
Summary of the method: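 Chromosome aberration test at 1000 μM, run both without and with S9 metabolic activation.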

[22] = Selectivity ratio of IC50 for Plasmodium falciparum K1 to IC50 for Trypanosoma brucei rhodesiense; format: functional
Trypanosoma cruzi [23] = test: Selectivity ratio of IC50 for Plasmodium falciparum K1 to IC50 for Trypanosoma cruzi; format: functional
Leishmania donovani [24] = test: Selectivity ratio of IC50 for Plasmodium falciparum K1 to IC50 for Leishmania donovani; format: functional
[25] = system: Trypanosoma brucei rhodesiense; test: Antiparasitic activity against Trypanosoma brucei rhodesiense; format: functional, organism-based
Trypanosoma cruzi [26] = test: Antiparasitic activity against Trypanosoma cruzi; format: functional, organism-based
Leishmania donovani [27] = test: Antiparasitic activity against Leishmania donovani; format: functional, organism-based
Mus musculus [28] = test: Biodistribution in mouse eyes at 100 mg/kg, po administered as single dose; format: ADME, organism-based, Eye; parameters: dose 100 mg/kg, route oral; conditions: in vivo; summary of the method: as §2
[29] = Terminal-half life in iv dosed Sprague-Dawley rat; format: ADME, organism-based; conditions: in vivo, read-out: beta t1/2 (converted)
Summary of the method: (§5)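 Male Sprague–Dawley rats received 2.8 mg/kg intravenously or 21.5 mg/kg orally, and the plasma concentration–time profile was followed. Oral bioavailability and terminal half-life after iv dosing were derived.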

[30] = Oral bioavailability in Sprague-Dawley rat; format: ADME, organism-based; conditions: in vivo; summary of the method: as §5
Plasmodium berghei [31] = test: Antimalarial activity against Plasmodium berghei str. ANKA infected in mouse assessed as cure rate at 100 mg/kg, po administered as three daily dose; format: functional, organism-based; parameters: dose 100 mg/kg; summary of the method: as §3

Chain of D(3) dopamine receptor (Homo sapiens) (P35462 whole entry): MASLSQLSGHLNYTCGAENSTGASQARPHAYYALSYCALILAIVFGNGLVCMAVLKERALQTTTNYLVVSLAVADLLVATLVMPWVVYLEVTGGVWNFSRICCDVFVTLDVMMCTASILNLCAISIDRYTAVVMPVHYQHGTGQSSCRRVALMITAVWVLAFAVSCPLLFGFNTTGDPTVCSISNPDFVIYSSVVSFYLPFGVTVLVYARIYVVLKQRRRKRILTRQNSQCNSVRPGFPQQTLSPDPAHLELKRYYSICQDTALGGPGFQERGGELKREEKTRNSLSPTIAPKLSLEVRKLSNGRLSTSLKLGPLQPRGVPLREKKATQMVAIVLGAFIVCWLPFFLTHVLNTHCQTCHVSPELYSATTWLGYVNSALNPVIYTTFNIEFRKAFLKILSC

Question: Which Activity (Mus musculus [1]) does the source give for `CCN(CC)c1ccc2nc3c4ccccc4/c(=N\c4ccncc4)cc-3oc2c1` here?
Answer: Non-toxic

Question: What about the inhibition [2] of the same compound?
Answer: 80%

Question: And the Drug uptake [3]?
Answer: Not Active

Question: And the Activity [4]?
Answer: Non-toxic

Question: What about the Activity [5] of the same compound?
Answer: Non-toxic

Question: And the inhibition [6]?
Answer: 80%

Question: What about the Activity (Blood) of the same compound?
Answer: Non-toxic

Question: And the IC50 (Plasmodium falciparum)?
Answer: 0.0076 µM

Question: What about the IC50 (L6) of the same compound?
Answer: 55.7 µM

Question: What about the selectivity ratio [7] of the same compound?
Answer: 7330

Question: And the inhibition in vivo at 100 mg/kg (Plasmodium berghei [8])?
Answer: > 99.9%

Question: What about the MSD (Plasmodium berghei [9]) of the same compound?
Answer: 14.6 days

Question: And the MSD (Plasmodium berghei [10])?
Answer: 16 days

Question: And the inhibition in vivo at 100 mg/kg (Plasmodium berghei [11])?
Answer: 99%

Question: And the inhibition in vivo at 100 mg/kg (Plasmodium berghei [12])?
Answer: > 99.9%

Question: And the inhibition in vivo at 30 mg/kg (Plasmodium berghei [13])?
Answer: 99%

Question: What about the inhibition in vivo at 10 mg/kg (Plasmodium berghei [14]) of the same compound?
Answer: 26%

Question: And the MSD (Plasmodium berghei [15])?
Answer: >30 days

Question: And the MSD (Plasmodium berghei [16])?
Answer: 27.2 days

Question: And the MSD (Plasmodium berghei [17])?
Answer: 4 days

Question: And the Activity (Plasmodium berghei [18])?
Answer: 100%

Question: And the Activity (Plasmodium berghei [19])?
Answer: 78%

Question: What about the Activity (Mus musculus [20]) of the same compound?
Answer: Non-toxic

Question: What about the Activity [21] of the same compound?
Answer: Non-toxic

Question: What about the Ratio IC50 [22] of the same compound?
Answer: > 1000

Question: And the Ratio IC50 (Trypanosoma cruzi [23])?
Answer: > 1000

Question: And the Ratio IC50 (Leishmania donovani [24])?
Answer: > 1000

Question: And the IC50 [25]?
Answer: 36 µM

Question: And the IC50 (Trypanosoma cruzi [26])?
Answer: 11.3 µM

Question: What about the IC50 (Leishmania donovani [27]) of the same compound?
Answer: 6.5 µM

Question: What about the Drug uptake (Mus musculus [28]) of the same compound?
Answer: Not Active

Question: And the half-life [29]?
Answer: 5.5 h

Question: What about the bioavailability [30] of the same compound?
Answer: 30%

Question: And the Activity (Plasmodium berghei [31])?
Answer: Active
